How the values were obtained:
Assay type in all cases: functional
L1210 = assay: Effective dose to inhibit the replication of L1210 cell line in vitro.; settings: Mus musculus, read-out: ED50 (the source's name)
How it was run: (§1)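 Murine L1210, P388 and S-180 cells grown as suspension cultures in Fischer's medium with 10% horse serum at 37 °C under 5% CO2. Various concentrations added to exponentially growing cells at 2 × 10⁴ cells/mL. Cells counted against drug-free controls after 24, 48 and 72 h. ED50 (50% inhibition of replication) estimated from dose-response curves of at least two independent experiments.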

CCRF-CEM = assay: Inhibit the replication of CCRF-CEM cell line in vitro.; settings: Homo sapiens, read-out: ED50 (the source's name)
How it was run: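 Human CCRF-CEM lymphoblastic leukemia cells held in suspension in RPMI medium with 10% horse serum, 37 °C, humidified 5% CO2. Test agent at various concentrations added to exponential-phase cultures (2 × 10⁴ cells/mL). Cell numbers compared with untreated cultures at 24, 48 and 72 h. 50% replication-inhibiting concentration read from dose-response curves, at least two independent experiments.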

P388 = assay: Effective dose to inhibit the replication of P388 cell line in vitro.; settings: Mus musculus, read-out: ED50 (the source's name); how it was run: as §1
CCRF S-180 = assay: Effective dose to inhibit the replication of S180 cell line in vitro.; settings: Mus musculus, read-out: ED50 (the source's name); how it was run: as §1

Structure (SMILES) | EC50 (L1210) [µM] | EC50 (CCRF-CEM) [µM] | EC50 (P388) [µM] | EC50 (CCRF S-180) [µM]
CC(=O)OC[C@@H]1C[C@H](O)[C@H](n2ccc(N)nc2=O)O1 | 3 | 0.4 | 3 | 13
CC(=O)Nc1ccn([C@@H]2O[C@H](COC(C)=O)C[C@@H]2OC(C)=O)c(=O)n1 | > 100 | 23 | > 100 | > 100
Nc1nc(=O)n([C@@H]2O[C@H](CO)C[C@H]2O)cc1Br | > 100 | > 100 | > 100 | > 100
Nc1nc(=O)n([C@@H]2O[C@H](CO)C[C@H]2O)cc1I | > 100 | > 100 | > 100 | > 100
O=c1[nH]c(=O)n([C@@H]2O[C@H](CO)C[C@@H]2O)cc1I | > 100 | > 100 | > 100 | > 100
CC(=O)O[C@H]1C[C@@H](CO)O[C@H]1n1ccc(N)nc1=O | 5 | 3 | 2 | 20
CC(=O)Nc1ccn([C@@H]2O[C@H](CO)C[C@@H]2OC(C)=O)c(=O)n1 | > 100 | > 100 | > 100 | > 100
Nc1ccn([C@@H]2O[C@H](CO)C[C@@H]2O)c(=O)n1 | 10 | 2 | 5 | 34
Nc1ccn([C@@H]2O[C@H](CO)C[C@H]2O)c(=O)n1 | 5 | 25 | 2.5 | 15
O=c1ccn([C@@H]2O[C@H](CO)C[C@H]2O)c(=O)[nH]1 | 50 | > 100 | 25 | > 100
O=c1[nH]c(=O)n([C@@H]2O[C@H](CO)C[C@@H]2O)cc1Br | > 100 | > 100 | > 100 | > 100
CC(=O)OC[C@@H]1C[C@H](OC(C)=O)[C@H](n2ccc(N)nc2=O)O1 | 20 | 1 | 10 | 30
Nc1ccn([C@@H]2O[C@H](CO)[C@@H](O)[C@@H]2O)c(=O)n1 [CYTARABINE] | 0.05 | 0.005 | 0.02 | 0.2
O=c1[nH]c(=O)n([C@@H]2O[C@H](CO)C[C@H]2O)cc1Br | > 100 | > 100 | > 100 | > 100
O=c1ccn([C@@H]2O[C@H](CO)C[C@@H]2O)c(=O)[nH]1 | > 100 | > 100 | > 100 | > 100
O=c1[nH]c(=O)n([C@@H]2O[C@H](CO)C[C@@H]2O)cc1Cl | > 100 | > 100 | > 100 | > 100
